A selection: hits, their analogues and other compounds. The true share with any hit is near 4%.
E-selectin induc – E-selectin induction in HUVECs, primary screen, imaging, HUVEC, immunofluorescence imaging, single point; P16581; normalized: neutral wells 0, TNF-alpha wells 100; activation, % at 7.58 µM; hit rate 0.37% among 260,000;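 active means mean E-selectin-positive cell signal at least 10% of the positive control, reached in at least 60% of replicates, without over 20% cell loss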
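Test system: HUVEC; input: 3,000 HUVEC/well; measured by: immunofluorescence imaging; read-out: % PE-positive cells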
FN deposition inh – inhibitors of fibronectin matrix deposition, primary screen, AH1F cells, Alexa488-fibronectin fluorescence, plate reader | AH1F fibroblasts, overnight | inhibition, % at 12.6 µM | hit rate 0.086% among 350,000;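 active means mean inhibition across replicates of 30% or more, regardless of how many single replicates reach that level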;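 further: positive control wells lacked labelled fibronectin entirely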
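Material – AH1F fibroblast monolayer, labelled fibronectin deposition · Reagent – labelled fibronectin 24 nM · Timing – 1 h adhesion, overnight exposure · Measured by – fluorescence at 485 nm excitation, 525 nm emission · Read-out – inhibition of fibronectin deposition signal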
FGF22 binding – binders of human FGF22 protein, primary screen, FGF22 synaptogenesis inhibitor project, biophysical, thermal shift, single point; Fibroblast growth factor 22 (Homo sapiens), Q9HCT0; recombinant FGF22 thermal shift, SYPRO orange fluorescence; percent of sucrose octasulfate shift, DMSO zero; activity (Tm shift, normalised), % at 9.99 µM; hit rate 1.5% among 340,000; AID 651658, 2012;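 active means mean Tm shift, scaled 0 neutral to 100 positive control, at about 1.3% or above, every replicate too, limit read from the data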
Target sequence (Q9HCT0 whole entry, looked up): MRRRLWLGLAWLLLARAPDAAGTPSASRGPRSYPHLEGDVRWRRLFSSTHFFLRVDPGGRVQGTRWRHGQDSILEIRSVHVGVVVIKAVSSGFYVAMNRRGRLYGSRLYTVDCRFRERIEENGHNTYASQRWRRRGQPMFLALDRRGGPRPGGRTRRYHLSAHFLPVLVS
SIRT5 block – SIRT5 desuccinylase inhibitors, primary screen, biochemical, fluorescence imaging, single point, set 5. NAD-dependent protein deacylase sirtuin-5, mitochondrial (Homo sapiens), Q9NXA8. Purified SirT5, succinyl-peptide AMC, trypsin-coupled fluorescence. inhibition, % at 15 µM. hit rate 1.1% among 330,000. AID 652115, 2013; in the data active means inhibition above about 15%
Target sequence (Q9NXA8 whole entry, looked up): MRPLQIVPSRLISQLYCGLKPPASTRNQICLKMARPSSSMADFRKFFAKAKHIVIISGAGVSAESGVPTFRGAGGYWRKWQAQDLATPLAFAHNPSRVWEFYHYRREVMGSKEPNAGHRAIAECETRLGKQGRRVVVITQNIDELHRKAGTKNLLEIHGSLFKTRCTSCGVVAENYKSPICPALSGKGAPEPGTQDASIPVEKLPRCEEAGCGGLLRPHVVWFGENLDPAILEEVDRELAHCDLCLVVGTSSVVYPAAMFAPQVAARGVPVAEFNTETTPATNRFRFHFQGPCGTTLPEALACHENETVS
Statin myotox sup – suppressors of statin myotoxicity in C2C12 myotubes, primary screen, cell-based, single point, plate reader; C2C12 myotubes + simvastatin, ATP luminescence, 48 h; scaled: DMSO 0, geranylgeraniol control 100; rescue of ATP level, % at 7.49 µM; hit rate 0.78% among 330,000;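 active means mean ATP rescue above about 67%, or every replicate alone reaching that limit, limit read from the data, passing the limit was not always enough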;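 further: myotubes were challenged with 10 µM simvastatin during compound exposure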
rRNA inh HTS – reduced GFP signal of wild-type E. coli, primary screen, bacterial rRNA inhibitor project, GFP/RFP fluorescence, OD600, single point; E. coli WT GFP vs humanized-ribosome RFP mutants, 24 h; hits give low values; DMSO median 0, no signal -100; GFP signal change (wild-type ribosome), % (concentration not given with the values); hit rate 1.6% among 350,000; AID 720706, 2013;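 active means significant combined selectivity score with lowered wild-type GFP, culture density cut under 30%, mutant RFP and density less affected; inactive means any of these conditions unmet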
An asterisk follows results filed as active; x = not tested or not shown.

SMILES	E-selectin induc	FN deposition inh	FGF22 binding	SIRT5 block	Statin myotox sup	rRNA inh HTS
O=C(Nc1ccccc1)N[C@H]1CC[C@H](CCn2cc(-c3ccccc3F)nn2)O[C@@H]1CO	1	x	x	-7	x	1
Cc1ccc(/C=N\NC(=O)COc2ccc(C)cc2[N+](=O)[O-])cc1	-2	7	43*	-2	x	3
Cc1ccc(/C=C2\CCC(C3CCCC3)C2=O)cc1 (configuration not stated)	-1	7	x	x	x	x
Cc1ccc(S(=O)(=O)N(C)C[C@@H]2OCCCC[C@H](C)Oc3ccc(NS(=O)(=O)c4ccccc4)cc3C(=O)N([C@H](C)CO)C[C@@H]2C)cc1	0	-8	0	21*	23	0
COc1ccc(S(=O)(=O)Nc2ccc3c(c2)CC(=O)N([C@@H](C)CO)C[C@H](C)[C@H](CN(C)C)O3)cc1	x	x	0	-2	22	3
Cc1noc(C)c1S(=O)(=O)N(C)C[C@@H]1OCCCC[C@H](C)Oc2ccc(NC(=O)Nc3ccccc3)cc2C(=O)N([C@@H](C)CO)C[C@H]1C	1	-3	0	3	x	6
C[C@H]1CN([C@@H](C)CO)S(=O)(=O)c2ccc(C#Cc3cccc(F)c3)cc2O[C@@H]1CN(C)S(=O)(=O)c1ccccc1F	-1	-5	0	13	19	0
CC(C)c1cn(CC[C@@H]2CC[C@@H](NC(=O)C3CCOCC3)[C@@H](CO)O2)nn1	-3	x	x	-5	x	5
Fc1ccc(N2CCN(Cc3ccccn3)CC2)cc1	x	8	44*	-4	x	9
CN(c1ccccc1)S(=O)(=O)c1ccccc1Br	0	-12	0	-5	4	-38*
COc1ccc(OC)c(-c2csc(NC(=O)CN3C(=O)NC4(CCCC4)C3=O)n2)c1	-2	1	0	6	3	-25*
CCSc1nnnn1-c1ccccc1	x	x	x	12	5	4
C[C@H]1CN(C)C(=O)c2cccc(N(C)C)c2O[C@H]1CN(C)C	x	5	x	x	x	3
C[C@@H]1CN([C@H](C)CO)C(=O)c2cc(NC(=O)Cn3cnnn3)ccc2O[C@@H]1CN(C)Cc1ccc(C(=O)Nc2ccccc2N)cc1	0	-4	0	1	105*	-1
Cc1ccc(NC(=O)c2ccc3c(=O)n4c(nc3c2)CCCCC4)nc1	0	-6	0	0	-10	-13
CNC(=O)CN1C(=O)NC(Cc2c[nH]c3ccccc23)C1=O (configuration not stated)	0	9	0	-1	x	10
O=C(Cn1nc(-c2ccc(F)cc2)ccc1=O)Nc1ccc2c(c1)OCCO2	x	-3	0	-3	13	-11
CC(C)CNC(=S)N1CCN(C(c2ccccc2)c2ccccc2)CC1	0	-5	0	-2	x	9
C/C(=N/NS(=O)(=O)c1ccc(C)cc1)c1c(O)c2ccccc2oc1=O	3	-5	0	28*	16	1
C[C@H](CO)N1C[C@H](C)[C@H](CN(C)C(=O)c2ccncc2)Oc2cc(C#CC3CC3)ccc2S1(=O)=O	0	x	0	2	1	-1
CCOC(=O)C1CCCN(C(=O)C(=O)Nc2ccc3nc4n(c(=O)c3c2)CCCCC4)C1 (configuration not stated)	13	16	0	5	12	-17*
CCc1ccc(C(C(=O)NC2CCCCC2)N(C(=O)c2csnn2)C2CC2)cc1 (configuration not stated)	39*	4	0	4	6	4
N#CC1=C(N)C(C#N)(C#N)C(c2ccncc2)C2CN(C(=O)OCc3ccccc3)CC=C12 (configuration not stated)	x	x	x	x	16	x
CCOC(=O)[C@@H]1[C@H]2COc3ccccc3[C@@H]2N2C(=O)N(c3ccc(F)cc3)C(=O)[C@@]12C	0	2	45*	-3	6	2
CCCCCCC(=O)N1CCN(c2cc3c(cc2F)c(=O)c(C(=O)O)cn3CC)CC1	x	x	x	x	153*	x
SMILES	E-selectin induc	FN deposition inh	FGF22 binding	SIRT5 block	Statin myotox sup	rRNA inh HTS
CN(Cc1c(C(=O)N2CCc3ccccc3C2)nc2ccc(Cl)cn12)C(C1CC1)C1CC1	x	-3	43*	-3	x	-1
O=S(=O)(NCCSc1ccc(Cl)cc1)c1ccc2c(c1)OCCO2	x	2	x	x	13	x
O=C(C[C@@H]1C[C@H]2c3cc(NS(=O)(=O)c4ccccc4)ccc3O[C@H]2[C@H](CO)O1)NC1CCCC1	-1	4	0	-3	10	0
O=C1C(Nc2ccccc2)=C(N2CCCCC2)C(=O)c2ccccc21	x	x	x	x	-90	x
O=C(NNC(=O)C12CC3CC(CC(C3)C1)C2)c1ccccn1	0	18	0	1	x	-43*
Cn1cc(-c2ccc(Cl)cc2)cc(C#N)c1=O	0	-5	43*	-6	7	6
O=C(CCCN1Cc2ccccc2C1)c1ccc(F)cc1	x	x	0	-5	23	12
COc1ccc(CN2[C@H](CO)[C@H]3c4ccccc4N(C(=O)CC(F)(F)F)C[C@H]32)cc1	0	x	0	5	1	-7
Cc1ccc2nc(C(=O)N3CCc4c([nH]c5ccccc45)C3c3ccccn3)cn2c1 (configuration not stated)	x	-6	43*	-2	18	-13
COc1ccc(C[C@H]2CCn3cc(nn3)COC[C@@H](C)NC2=O)cc1	x	1	x	x	x	0
O=C(C[C@@H]1CC[C@H]2[C@@H](COC[C@H](O)CN2Cc2ccncc2)O1)NCc1ccncc1	0	0	0	-5	-7	5

High-throughput results from PubChem BioAssay.
